Test results published in PubChem BioAssay.
A number with no mark means an inactive call. Inconclusive results are not listed. The source made the active and inactive calls.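 Rule for the calls, unless noted: active = viability increase at or above a cutoff of the median across tested compounds plus 3 SD (cut at about 8.5% in these data, passing the limit was not always enough); inconclusive = some gains above the cutoff, reason not given; inactive = the rest.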

How the values were obtained:
[1] = OD615 S. cerevisiae growth inhibition, permissive medium, pilot counter-assay, permissive growth control for S. cerevisiae lifespan shortening project (AID 705;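 active = growth inhibition above 25% in both replicates, a cutoff set 3 SD above the mean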); conditions: OD615, 24 h, at 10 µM, hits give high values
In short: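 System – S. cerevisiae with engineered DeaD lifespan system · Buffer or medium – SC raffinose/galactose permissive medium · Schedule – cells pre-grown 4 h, then 24 h compound exposure, 30 °C humidified · Technique – culture turbidity as optical density at 615 nm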

[2] = Restrictive medium S. cerevisiae growth inhibition, OD615, pilot screen of yeast lifespan reduction project, restrictive growth control (AID 706;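 active = growth inhibition above a set limit, 3 SD over mean compound inhibition, in both replicates, cut at about 43% in these data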;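 note: modified DeaD lifespan yeast strain shifted to restrictive glucose medium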); conditions: OD615, 48 h, at 10 µM, hits give high values
In short: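 Material: engineered S. cerevisiae DeaD strain / Medium: glucose-based CSMM-D restrictive medium / Compound: single dose of 10 µM compound final, 0.25% DMSO / Timing: 4 h pre-incubation, 48 h exposure at 30 °C / Technique: OD615 absorbance reading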

[3] = viability gain of MRP-1-high H69AR cells under doxorubicin, pilot screen, MRP-1 activator project, CellTiter-Glo, duplicate (AID 807); conditions: H69AR viability with doxorubicin, CellTiter-Glo luminescence; at 10 µM; hits give high values;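 note: compound pretreatment 18-22 h then 72 h combined with doxorubicin; 0% = doxorubicin alone and 100% = vehicle without doxorubicin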
[4] = growth suppression of beta-catenin knockout HCT116, pilot screen, human colon tumor cells (AID 823;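 active = cell viability at or below a set limit in both duplicate runs, the limit being the all-compound median minus 4 SD, cut at about 23% in these data, passing the limit was not always enough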;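 note: 0% = wells killed by 20 µM Hyamine and 100% = untreated DMSO cell wells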); conditions: CellTiter-Glo, 60 h, at 10 µM, hits give low values
[5] = growth suppression of PTEN-deleted HCT116, pilot screen, cell-based, HCT116 clonal line, CellTiter-Glo (AID 824;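 active = viability at or below 27.92% in each of two runs, the all-compound median minus 4 SD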;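 note: 0% = 20 µM Hyamine control and 100% = vehicle cell control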); conditions: 60 h, at 10 µM, hits give low values
[6] = inhibitors of the yeast RAM network, pilot screen, dse1pr::URA3 reporter, 5-FOA selection (AID 869;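 active = inhibition over a set limit, the all-compound mean plus 3 SD, in both replicate runs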;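 note: 0% = DMSO wells with no growth and 100% = 10 µM 1-NA-PP1 with full growth; RAM network block rescues cells from 5-FOA so hits raise OD615 growth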); conditions: S. cerevisiae dse1pr::URA3 5-FOA growth, OD615, 2 d; at 10 µM; hits give high values; strain carries analog-sensitive mutant Cbk1 kinase
[7] = RAM signaling pathway blockade in yeast – S. cerevisiae, Pdr1DBD-CYC8 efflux-inhibited sensitized strain, primary screen (AID 1298;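 active = RAM network inhibition above 8.4% in each of two replicates, 3 SD over the compound average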;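 note: 0% = DMSO untreated cells without growth and 100% = 10 µM 1-NA-PP1 full growth; higher means more yeast growth rescued from 5-FOA killing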); conditions: S. cerevisiae cbk1-as DSE1-URA3 strain, 5-FOA growth OD615, 2 d; at 50 µM; hits give high values

SMILES	growth inhibition [1]	growth inhibition [2]	viability increase [3]	viability [4]	viability [5]	inhibition [6]	RAM network inhibition [7]
CCN1C(=O)c2ccccc2S(=O)c2ccc(C(=O)NCc3ccccn3)cc21 (configuration not stated)	-1.77%	-3.51%	-0.87%	105%	95.7%	1.95%	-2.39%
O=C(NCCc1ccccc1)C1CCN(C(=O)c2sccc2-n2cccc2)CC1	-0.295%	-8.75%	-1.15%	101%	93.8%	3.48%	4%
COc1ccc(NC(=O)c2cnn3c(C(F)(F)F)cc(-c4ccco4)nc23)cc1OC	-11.5%	-12.4%	-0.73%	96.5%	93%	1.89%	2.09%
O=C(Nc1nc2c(s1)COc1ccccc1-2)c1cccs1	0.91%	-0.5%	-4.13%	72.2%	71%	1.43%	3.54%
O=C(Cn1cc2c(n1)CCCC2)Nc1ccccc1Br	-13%	-9.29%	-2.82%	95.7%	86.7%	1.64%	1.15%
CCN(CC)S(=O)(=O)c1ccc(Cl)c(C(=O)Nc2nnc(C)s2)c1	-6.93%	1.45%	0.43%	93.1%	95.7%	-0.08%	4.33%
Cc1nc(CCNC(=O)COc2ccccc2)cs1	-11%	-3.25%	-0.26%	103%	96.5%	1.14%	7.03%
O=C(c1cnn2c(C(F)(F)F)cc(-c3ccccc3)nc12)N1CCOCC1	-14.6%	-10%	-2.81%	103%	99.8%	0.505%	-1.1%
CCC(C)C1C(C#N)=C(N)OC2=C1C(=O)CC(C)(C)C2 (configuration not stated)	-10.1%	-15.1%	-3.48%	103%	86.5%	1.31%	6.21%
CC(=O)NCCc1ccc(S(=O)(=O)N2CCCC2)cc1	-6.14%	1.21%	0.04%	96.2%	96%	3.39%	3.82%
O=C1N=C(N2CCOCC2)SC1=C1CCCCC1	-8.5%	-2.34%	-2.09%	98%	97.1%	1.17%	1.84%
CCOC(=O)CN1Cc2cccc(C(=O)O)c2C1=O	-13.8%	-18.1%	-0.75%	95.6%	96.3%	0.535%	1.31%
Cc1ccc(OCCN2CCCCCC2)c(C)c1	-6.26%	2.46%	-3.81%	71.1%	70.4%	1.21%	2.8%
CCn1c(CCC(=O)Nc2cc(F)ccc2C)nc2cc(S(=O)(=O)N(C)C)ccc21	-6.57%	-1.81%	-0.38%	99.5%	97.1%	2.07%	6.18%
O=C(c1ccc(CS(=O)(=O)c2ccc(Br)cc2)o1)N1CCN(C2CCCCC2)CC1	0.435%	9.43%	-3.78%	112%	95.8%	1.93%	0.46%
Cc1ccc(S(=O)(=O)CCc2nc3ccccc3n2CCC#N)cc1	4.59%	0.82%	-7.34%	23.5% (active)	18.7% (active)	0.995%	0.01%
O=C1CC(c2ccc(S(=O)(=O)NCc3ccccc3)cc2)CN1 (configuration not stated)	-7.82%	-21%	-2.13%	101%	87.9%	1.56%	1.23%
COc1ccc(NC(=O)C(c2ccc(C)cc2)N(C)C(=O)c2cnccn2)cc1 (configuration not stated)	1.81%	1.4%	-1.03%	89.6%	95.6%	-0.145%	0.06%

SMILES	growth inhibition [1]	growth inhibition [2]	viability increase [3]	viability [4]	viability [5]	inhibition [6]	RAM network inhibition [7]
Cc1nc2ccc(S(=O)(=O)NC(C(=O)N3CCn4c3nc3ccccc34)C(C)C)cc2s1 (configuration not stated)	0.9%	8.13%	-1.67%	102%	97.2%	1.02%	5.83%
COc1cc(OC)cc(C(=O)Nc2cccc(NC(C)=O)c2)c1	-2.19%	-3.84%	-2.31%	111%	108%	2.15%	2.04%
Cc1cc(C)n(C(=O)CCN2C(=O)c3ccccc3C2=O)n1	-14.3%	5.39%	2%	94.9%	103%	-0.64%	-0.15%
CC(C)CCSc1nnc(Cn2c(=O)sc3ccccc32)n1C	-10.3%	2.02%	0.27%	79.8%	83.5%	1.08%	4.4%
N=C1C(c2nc3ccccc3c(=O)[nH]2)=C(O)CN1CCc1ccccc1	2.17%	-7.82%	-3.19%	93.6%	87.2%	0.995%	3.92%
O=C(CSc1nnc2ccccn12)N1CCc2ccccc2C1	-8.87%	0.78%	-0.88%	99.7%	93.2%	1.54%	2.11%
CCOC(=O)N1CCN(C(=O)COc2ccc(Br)cc2)CC1	-16.4%	11.8%	1.9%	100%	90.6%	1.12%	6.68%
O=c1c2cnn(-c3ccccc3)c2ncn1Cc1cccc(Cl)c1	2.21%	2.59%	3.21%	102%	91.7%	3.21%	6.55%
CCOc1ccc(NC(=O)CSc2nc3c(c(=O)n2-c2ccccc2OC)SCC3)cc1	-4.54%	-3.66%	-2.57%	94.3%	82.5%	0.805%	1.18%
COC(=O)CN1C(=O)C(O)(CC(=O)c2cccc(Br)c2)c2ccccc21 (configuration not stated)	-6.81%	-10.7%	-4.39%	90.9%	86.9%	1.2%	2.42%
CCCOc1ccc(N2C(=O)CC(N3CCC(O)(c4cccc(C(F)(F)F)c4)CC3)C2=O)cc1 (configuration not stated)	1.01%	-0.55%	2.49%	101%	103%	2.71%	5.62%
CCN1C(=O)c2cccc3c(N)ccc1c23	-0.755%	-11%	-5.55%	74.2%	68.3%	0%	1.92%
COc1cc2c(cc1OC)C(COc1ccc3c(C)cc(=O)oc3c1)N(C(=O)c1ccco1)CC2 (configuration not stated)	-1.62%	-3.73%	-4.63%	91.8%	87.8%	1.6%	4.74%
C=CCOc1ccc(/C=C/C(C)=N\O)cc1	3.48%	7.77%	-3.27%	93.2%	96.3%	1.11%	9.15%
COc1ccccc1C(=O)NC(C)c1nc2ccccc2[nH]1 (configuration not stated)	-3.51%	-5.35%	2.18%	99%	93%	3.37%	1.06%
O=C(CS(=O)(=O)c1cn(Cc2cccc(F)c2)c2ccccc12)N1CCOCC1	-9.09%	-22%	-3.47%	91.1%	88.8%	2.82%	6%
[O-]/[N+](=C\c1ccc(OC(F)F)cc1)c1ccccc1	-1.07%	2.88%	-5.13%	88.1%	93.7%	1.19%	1.08%
Fc1ccc(-c2nnc(-c3ccc(Cl)cc3Cl)o2)cc1	-6.69%	-11.2%	-5.12%	70.6%	64.2%	3.06%	3.99%
